The values below come from ChEMBL document CHEMBL1138089, “Cell permeation of a Trypanosoma brucei aldolase inhibitor: evaluation of different enzyme-labile phosphate protecting groups” (Bioorg Med Chem Lett, 2006).

One experiment relates to Leishmania infantum. Nature of the experiment: Inhibitory activity against Leishmania […]. The class given is functional, organism-based. An outline of the steps:
(§1)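 Parasites grown inside host macrophages in serum-containing medium, so compounds must cross the macrophage and parasite membranes; tested in vitro.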

The subject of a further experiment is Plasmodium falciparum. The experiment in a line: Inhibitory activity against Plasmodium falciparum. In kind it is functional, organism-based.
The test system of the next experiment is Trypanosoma brucei. The experiment in a line: Inhibitory activity against Trypanosoma brucei. In kind it is functional, organism-based. An outline of the steps:
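Parasites cultured free in serum-containing medium without macrophages; prodrugs tested in vitro against the cultures.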

Another experiment concerns MRC5. Nature of the experiment: Cytotoxicity against human MRC5 cells. In kind it is functional, cell-based.
For the next experiment, the system named is Trypanosoma cruzi. The experiment in a line: Inhibitory activity against Trypanosoma cruzi. The class given is functional, organism-based. The method, boiled down:
as §1

As a reminder, the IC50 is the concentration at which inhibition is half-maximal. Turning to `CC(=O)OCCSSCCOP(=O)(OCCSSCCOC(C)=O)Oc1ccc(O)c(C=O)c1`, the half-maximal inhibitory concentration (IC50) in the experiment on Leishmania infantum, in the experiment on Plasmodium falciparum, with Trypanosoma brucei, in the experiment on MRC5 and in the experiment on Trypanosoma cruzi was over 50 µM each time.
Consider `CC(=O)Oc1ccccc1CCC(=O)OCOP(=O)(OCOC(=O)CCc1ccccc1OC(C)=O)Oc1ccc(O)c(C=O)c1`, for which the 50% inhibitory concentration (IC50) with Leishmania infantum, in the experiment on Plasmodium falciparum, in the experiment with Trypanosoma brucei, with MRC5 and in the experiment with Trypanosoma cruzi was over 50 µM each time.
As to `CC(C)(C)C(=O)SCCOP(=O)(OCCSC(=O)C(C)(C)C)Oc1ccc(O)c(C=O)c1`, the IC50 in the experiment with Leishmania infantum amounted to 25 µM; in the experiment with Plasmodium falciparum it was 12 µM; in the experiment on Trypanosoma brucei, 16 µM; in the experiment with MRC5 it was 6 µM; with Trypanosoma cruzi, 15 µM.
The matching figures for `O=Cc1cc(OP(=O)(O)O)ccc1O`: over 50 µM, over 50 µM, over 50 µM, over 50 µM and over 50 µM.
In the same order, the values of `CC(C)(C)C(=O)OCOP(=O)(OCOC(=O)C(C)(C)C)Oc1ccc(O)c(C=O)c1` are over 50 µM, over 50 µM, 20 µM, over 50 µM and over 50 µM.
